Values after ≈ are worked out from the molar mass of the structure shown.
Assays:
Assay type in all cases: functional
[1] = test system: Helicobacter pylori; test: Anti-bacterial activity against Helicobacter pylori measured after 72 hrs incubation by modified broth dilution method
[2] = test system: Helicobacter pylori; test: Anti-bacterial activity against Helicobacter pylori Clinical isolate F1 measured after 72 hrs incubation by modified broth dilution method
[3] = test system: Helicobacter pylori; test: Anti-bacterial activity against Helicobacter pylori NCTC 11637 measured after 72 hrs incubation by modified broth dilution method
[4] = test system: Helicobacter pylori; test: Bactericidal activity against Helicobacter pylori Clinical isolate F1 measured after 72 hrs of incubation under microaerophilic conditions by modified broth dilution method; conditions: read-out: MBC99.9
How it was run: (§1)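 H. pylori (NCTC 11637, F1, 23, F4). Wells with no visible growth in the MIC assay spotted (10 μL) onto Skirrow agar. Plates incubated 72 h at 37 °C, microaerophilic, 100% humidity. MBC = concentration killing 99.9% of the initial inoculum. Triplicate, on at least three different days.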

[5] = test system: Helicobacter pylori; test: Bactericidal activity against Helicobacter pylori Clinical isolate 23 measured after 72 hrs of incubation under microaerophilic conditions by modified broth dilution method; conditions: read-out: MBC99.9; how it was run: as §1
[6] = test system: Helicobacter pylori; test: Bactericidal activity against Helicobacter pylori NCTC 11637 measured after 72 hrs of incubation under microaerophilic conditions by modified broth dilution method; conditions: read-out: MBC99.9; how it was run: as §1
[7] = test system: Helicobacter pylori; test: Anti-bacterial activity against Helicobacter pylori Clinical isolate 23 measured after 72 hrs incubation by modified broth dilution method
[8] = test system: Helicobacter pylori; test: Anti-bacterial activity against Helicobacter pylori Clinical isolate F4 measured after 72 hrs incubation by modified broth dilution method
[9] = test system: Helicobacter pylori; test: Bactericidal against Helicobacter pylori Clinical isolate F4 measured after 72 hrs of incubation under microaerophilic conditions by modified broth dilution method; conditions: read-out: MBC99.9; how it was run: as §1
[10] = test system: Helicobacter pylori; test: Bactericidal against Helicobacter pylori measured after 72 hrs of incubation under microaerophilic conditions by modified broth dilution method; conditions: for MBC: Helicobacter pylori, read-out: MBC99.9
How it was run: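 Wells with no visible growth in the MIC assay spotted (10 μL) onto Skirrow agar. Plates incubated 72 h at 37 °C, microaerophilic, 100% humidity. Triplicate, on at least three different days.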

Row | MIC50 [1] [µg/mL] | MIC90 [1] [µg/mL] | MIC [2] [µg/mL] | MIC [3] [µg/mL] | MIC [7] [µg/mL] | MIC [8] [µg/mL] | Structure (SMILES) | MBC [4] [µg/mL] | MBC [5] [µg/mL] | MBC [6] [µg/mL] | MBC [9] [µg/mL] | MBC [10] [µg/mL] | MBC90 [10] [µg/mL]
1 | 64 (≈ 204 µM) | 128 (≈ 409 µM) | 64 (≈ 204 µM) | 64 (≈ 204 µM) | 128 (≈ 409 µM) | 64 (≈ 204 µM) | C=CCc1cc(/N=N/c2ccc([N+](=O)[O-])cc2)c(O)c(OC)c1 | 64 (≈ 204 µM) | 128 (≈ 409 µM) | 64 (≈ 204 µM) | 128 (≈ 409 µM) |  | 128 (≈ 409 µM)
2 | 0.016 (≈ 0.0438 µM) | 0.064 (≈ 0.175 µM) | 0.064 (≈ 0.175 µM) | 0.016 (≈ 0.0438 µM) | 0.016 (≈ 0.0438 µM) | 0.064 (≈ 0.175 µM) | CC1(C)S[C@@H]2[C@H](NC(=O)[C@H](N)c3ccc(O)cc3)C(=O)N2[C@H]1C(=O)O [AMOXICILLIN] | 0.064 (≈ 0.175 µM) | 0.016 (≈ 0.0438 µM) | 0.016 (≈ 0.0438 µM) | 0.064 (≈ 0.175 µM) |  | 0.064 (≈ 0.175 µM)
3 | > 128 | > 128 | > 128 | > 128 | > 128 | > 128 | Cc1cc(OC(=S)N(C)C)c(C(C)C)cc1/N=N/c1ccc([N+](=O)[O-])cc1 | > 128 | > 128 | > 128 | > 128 |  | >128
4 | > 128 | > 128 | > 128 | > 128 | > 128 | > 128 | COc1cc(C)c(/N=N/c2ccc([N+](=O)[O-])cc2)cc1C(C)C | > 128 | > 128 | > 128 | > 128 |  | >128
5 | 64 (≈ 426 µM) | 64 (≈ 426 µM) | 64 (≈ 426 µM) | 64 (≈ 426 µM) | 64 (≈ 426 µM) | 64 (≈ 426 µM) | Cc1ccc(C(C)C)cc1O [CARVACROL] | 64 (≈ 426 µM) | 64 (≈ 426 µM) | 64 (≈ 426 µM) | 64 (≈ 426 µM) | 64 (≈ 426 µM) | 
6 | 128 (≈ 440 µM) | > 128 | 128 (≈ 440 µM) | 128 (≈ 440 µM) | 128 (≈ 440 µM) | 128 (≈ 440 µM) | COc1cc(C=O)cc(/N=N/c2cccc(Cl)c2)c1O | 128 (≈ 440 µM) | 128 (≈ 440 µM) | > 128 | 128 (≈ 440 µM) |  | >128

Further lines, the molecule ahead of its results:

Row | Structure (SMILES) | MIC50 [1] [µg/mL] | MIC90 [1] [µg/mL] | MIC [2] [µg/mL] | MIC [3] [µg/mL] | MIC [7] [µg/mL] | MIC [8] [µg/mL] | MBC [4] [µg/mL] | MBC [5] [µg/mL] | MBC [6] [µg/mL] | MBC [9] [µg/mL] | MBC [10] [µg/mL] | MBC90 [10] [µg/mL]
7 | COc1cccc(C=O)c1O | 8 (≈ 52.6 µM) | 16 (≈ 105 µM) | 4 (≈ 26.3 µM) | 8 (≈ 52.6 µM) | 16 (≈ 105 µM) | 8 (≈ 52.6 µM) | 4 (≈ 26.3 µM) | 16 (≈ 105 µM) | 16 (≈ 105 µM) | 8 (≈ 52.6 µM) | 16 (≈ 105 µM) | 
8 | COc1cc(C=O)cc(/N=N/c2ccc(Cl)c(Cl)c2)c1O | 64 (≈ 197 µM) | 128 (≈ 394 µM) | 64 (≈ 197 µM) | 128 (≈ 394 µM) | 64 (≈ 197 µM) | 128 (≈ 394 µM) | 64 (≈ 197 µM) | 128 (≈ 394 µM) | 128 (≈ 394 µM) | 128 (≈ 394 µM) |  | 128 (≈ 394 µM)
9 | C=CCc1cc(/N=N/c2cccc(OC)c2)c(O)c(OC)c1 | > 128 | > 128 | > 128 | > 128 | > 128 | > 128 | > 128 | > 128 | > 128 | > 128 |  | >128
10 | C=CCc1cccc(OC)c1O | > 128 | > 128 | > 128 | > 128 | > 128 | > 128 | > 128 | > 128 | > 128 | > 128 | > 128 | 
11 | Cc1cc(O)c(C(C)C)cc1C1(c2cc(C(C)C)c(O)cc2C)OS(=O)(=O)c2ccccc21 | > 128 | > 128 | 128 (≈ 274 µM) | > 128 | 128 (≈ 274 µM) | > 128 | 128 (≈ 274 µM) | > 128 | > 128 | > 128 |  | >128
12 | Cc1cc(O)c(C(C)C)cc1/N=N/c1ccccc1Cl | 4 (≈ 13.9 µM) | 4 (≈ 13.9 µM) | 4 (≈ 13.9 µM) | 4 (≈ 13.9 µM) | 4 (≈ 13.9 µM) | 4 (≈ 13.9 µM) | 4 (≈ 13.9 µM) | 8 (≈ 27.7 µM) | 4 (≈ 13.9 µM) | 4 (≈ 13.9 µM) |  | 8 (≈ 27.7 µM)
13 | C=CCc1cc(/N=N/c2ccc(Cl)cc2Cl)c(O)c(OC)c1 | > 128 | > 128 | > 128 | 128 (≈ 380 µM) | > 128 | > 128 | > 128 | > 128 | 128 (≈ 380 µM) | > 128 |  | >128
14 | COc1ccc(/N=N/c2cc(C(C)C)c(OC(=O)N(C)C)cc2C)cc1 | > 128 | 128 (≈ 360 µM) | 128 (≈ 360 µM) | 128 (≈ 360 µM) | 64 (≈ 180 µM) | 64 (≈ 180 µM) | > 128 | 128 (≈ 360 µM) | 64 (≈ 180 µM) | 64 (≈ 180 µM) |  | 128 (≈ 360 µM)
15 | Cc1ccccc1/N=N/c1cc(C(C)C)c(O)cc1C | 4 (≈ 14.9 µM) | 8 (≈ 29.8 µM) | 4 (≈ 14.9 µM) | 4 (≈ 14.9 µM) | 8 (≈ 29.8 µM) | 4 (≈ 14.9 µM) | 4 (≈ 14.9 µM) | 8 (≈ 29.8 µM) | 4 (≈ 14.9 µM) | 4 (≈ 14.9 µM) |  | 8 (≈ 29.8 µM)
